Measured values taken from ChEMBL document CHEMBL3244008, “Design of species- or isozyme-specific enzyme inhibitors. 2. Differences between a bacterial and a mammalian thymidine kinase in the effect of thymidine substituents on affinity for the thymidine site” (J Med Chem, 1979).
Values belong to the compound of their own block, whether it stands above or below them. Activity calls are given as the source filed them. The rule behind the calls is not given here.

Tests used:
[1] = tested on: Escherichia coli B; test: Inhibition of Escherichia coli B thymidine kinase using [2-14C]-thymidine as substrate assessed as formation of [14C]-TMP at 1 mM after 10 mins by liquid scintillation spectrometric analysis relative to control
In short: (§1)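 E. coli thymidine kinase (fraction V, purified from frozen cells; 7.2 × 10⁻⁶ units per assay) in Tris-HCl 71 mM, MgCl2 2.85 mM, MnCl2 0.71 mM, ATP 5.7 mM, BSA and [2-14C]thymidine 82 μM with test compound. The mixture was held at 37 °C for 10 min, then boiled. [14C]TMP was resolved by paper electrophoresis (pH 7.6) and scintillation-counted, with the unincubated blank subtracted.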

[2] = tested on: Escherichia coli B; test: Inhibition of Escherichia coli B thymidine kinase using [2-14C]-thymidine as substrate assessed as formation of [14C]-TMP at 0.5 mM after 10 mins by liquid scintillation spectrometric analysis relative to control; in short: as §1
[3] = tested on: Escherichia coli B; test: Inhibition of Escherichia coli B thymidine kinase using [2-14C]-thymidine as substrate assessed as formation of [14C]-TMP at 2 mM after 10 mins by liquid scintillation spectrometric analysis relative to control; in short: as §1
[4] = tested on: Escherichia coli B; test: Activation of Escherichia coli B thymidine kinase using [2-14C]-thymidine as substrate assessed as formation of [14C]-TMP at 0.1 mM after 10 mins by liquid scintillation spectrometric analysis relative to control; in short: as §1
[5] = tested on: Escherichia coli B; test: Activation of Escherichia coli B thymidine kinase using [2-14C]-thymidine as substrate assessed as formation of [14C]-TMP at 2 mM after 10 mins by liquid scintillation spectrometric analysis relative to control; in short: as §1
[6] = tested on: Escherichia coli B; test: Activation of Escherichia coli B thymidine kinase using [2-14C]-thymidine as substrate assessed as formation of [14C]-TMP at 0.5 mM after 10 mins by liquid scintillation spectrometric analysis relative to control; in short: as §1
[7] = tested on: Escherichia coli B; test: Activation of Escherichia coli B thymidine kinase using [2-14C]-thymidine as substrate assessed as formation of [14C]-TMP at 8 mM after 10 mins by liquid scintillation spectrometric analysis relative to control; in short: as §1
[8] = Competitive inhibition of Escherichia coli B thymidine kinase using [2-14C]-thymidine as substrate assessed as formation of [14C]-TMP after 10 mins by Lineweaver-Burk double reciprocal plot analysis; conditions: read-out: Ki(app)
In short: (§2)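 Fraction V E. coli thymidine kinase was assayed with MgATP 5.7 mM and Mg/Mn salts in Tris-HCl at 37 °C for 10 min, reading [14C]TMP after electrophoresis. Four or more thymidine levels (20–160 μM) were used at each of two inhibitor levels plus an inhibitor-free control, all in duplicate. Ki (competitive) or I50 (noncompetitive) came from replots of Lineweaver-Burk slopes against inhibitor concentration, reproducible to ±7%.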

[9] = Non-competitive inhibition of Escherichia coli B thymidine kinase using [2-14C]-thymidine as substrate assessed as formation of [14C]-TMP after 10 mins by Lineweaver-Burk double reciprocal plot analysis; conditions: read-out: I50; in short: as §2
[10] = tested on: Escherichia coli B; test: Activity of Escherichia coli B thymidine kinase assessed as [14C]-TMP formation at 500 uM after 1 hr by liquid scintillation spectrometric analysis; conditions: tested as the 14C-labelled form
[11] = tested on: Escherichia coli B; test: Activity of Escherichia coli B thymidine kinase assessed as [14C]-TMP formation at 450 uM after 1 hr by liquid scintillation spectrometric analysis; conditions: tested as the 14C-labelled form
[12] = tested on: Escherichia coli B; test: Inhibition of Escherichia coli B thymidine kinase using [2-14C]-thymidine as substrate assessed as formation of [14C]-TMP at 16 mM after 10 mins by liquid scintillation spectrometric analysis relative to control; in short: as §1
[13] = tested on: Escherichia coli B; test: Non-competitive inhibition of Escherichia coli B thymidine kinase using [2-14C]-thymidine as substrate assessed as formation of [14C]-TMP at 16 mM after 10 mins by Lineweaver-Burk double reciprocal plot analysis
[14] = tested on: Escherichia coli B; test: Activity of Escherichia coli B thymidine kinase assessed as [14C]-TMP formation at 775 uM after 1 hr by liquid scintillation spectrometric analysis relative to thymidine; conditions: tested as the 14C-labelled form
[15] = tested on: Escherichia coli B; test: Inhibition of Escherichia coli B thymidine kinase using [2-14C]-thymidine as substrate assessed as formation of [14C]-TMP at 8 mM after 10 mins by liquid scintillation spectrometric analysis relative to control; in short: as §1
[16] = tested on: Escherichia coli B; test: Inhibition of Escherichia coli B thymidine kinase using [2-14C]-thymidine as substrate assessed as formation of [14C]-TMP at 4 mM after 10 mins by liquid scintillation spectrometric analysis relative to control; in short: as §1
[17] = tested on: Escherichia coli B; test: Activation of Escherichia coli B thymidine kinase using [2-14C]-thymidine as substrate assessed as formation of [14C]-TMP at 1 mM after 10 mins by liquid scintillation spectrometric analysis relative to control; in short: as §1

SMILES: CCNc1ccn([C@H]2C[C@H](O)[C@@H](CO)O2)c(=O)n1
inhibition [3]: 0% | inhibition [2]: 0%

SMILES: CCC(=O)NCC(O)[C@H]1O[C@@H](n2cc(C)c(=O)[nH]c2=O)C[C@@H]1O (single isomer, unassigned; less polar)
Ki [8]: 850 µM

SMILES: Cc1cn([C@H]2C[C@H](O)[C@@H](C[S+]([O-])CCC(=O)O)O2)c(=O)[nH]c1=O (stereo partly specified)
Activity [4]: -2% | Activity [5]: 42% | Activity [6]: -1% | Activity [7]: 65%

SMILES: CC(=O)N(C)CCCCN(C)C[C@H]1O[C@@H](n2cc(C)c(=O)[nH]c2=O)C[C@@H]1O
inhibition [3]: 14% | inhibition [1]: 14%

SMILES: O=c1ccn([C@H]2C[C@H](O)[C@@H](CO)O2)c(=O)[nH]1 [DEOXYURIDINE]
Ki [8]: 290 µM

SMILES: O=c1ccn([C@@H]2O[C@H](CO)[C@@H](O)[C@H]2O)c(=O)[nH]1 [URIDINE]
IC50 [9]: 47500 µM

SMILES: Nc1ccn([C@H]2C[C@H](O)[C@@H](CO)O2)c(=O)n1
inhibition [3]: 0% | inhibition [2]: 0%

SMILES: CCCCCCNC[C@H]1O[C@@H](n2cc(C)c(=O)[nH]c2=O)C[C@@H]1O
Ki [8]: 2600 µM

SMILES: CCOC1N([C@H]2C[C@H](O)[C@@H](CO)O2)C(=O)NC(=O)C1(C)Br (single isomer, unassigned; less polar)
inhibition [12]: 0% | inhibition [13]: inactive

SMILES: Cc1cn([C@H]2C[C@H](O)[C@@H](CSCCCC(=O)O)O2)c(=O)[nH]c1=O
Activity [4]: 61% | Activity [5]: 62% | Activity [6]: 60% | Activity [7]: 35%

SMILES: CCOC1N([C@H]2C[C@H](O)[C@@H](CO)O2)C(=O)NC(=O)C1(C)Br (single isomer, unassigned)
inhibition [3]: 11% | inhibition [12]: 17% | inhibition [13]: inactive

SMILES: CCn1c(=O)c(C)cn([C@H]2C[C@H](O)[C@@H](CO)O2)c1=O
inhibition [1]: 44% | inhibition [2]: 30% | IC50 [9]: 1250 µM

SMILES: CCC(=O)NCC(O)[C@H]1O[C@@H](n2cc(C)c(=O)[nH]c2=O)C[C@@H]1O (single isomer, unassigned; more polar)
Ki [8]: 6600 µM

SMILES: CCCCCn1c(=O)c(C)cn([C@H]2C[C@H](O)[C@@H](CO)O2)c1=O
inhibition [1]: 59% | inhibition [2]: 45% | IC50 [9]: 650 µM

SMILES: CC(=O)NCCC(=O)Nc1cn([C@H]2C[C@H](O)[C@@H](CO)O2)c(=O)[nH]c1=O
inhibition [3]: 0% | inhibition [2]: 0%

SMILES: CC(=O)NCC(O)[C@H]1O[C@@H](n2cc(C)c(=O)[nH]c2=O)C[C@@H]1O (mixture of isomers)
Ki [8]: 2000 µM

SMILES: CCCn1c(=O)c(C)cn([C@H]2C[C@H](O)[C@@H](CO)O2)c1=O
inhibition [1]: 39% | inhibition [2]: 28%

SMILES: CCn1c(=O)ccn([C@H]2C[C@H](O)[C@@H](CO)O2)c1=O
inhibition [1]: 22% | inhibition [2]: 12%

SMILES: CC(=O)NCC(O)[C@H]1O[C@@H](n2cc(C)c(=O)[nH]c2=O)C[C@@H]1O (stereo in doubt; 4a)
Ki [8]: 1250 µM

SMILES: CCCn1c(=O)ccn([C@H]2C[C@H](O)[C@@H](CO)O2)c1=O
inhibition [1]: 35% | inhibition [2]: 18%

SMILES: Cc1cn([C@H]2C[C@H](O)[C@@H](CN)O2)c(=O)[nH]c1=O
Ki [8]: 320 µM

SMILES: CC(=O)N(C)CCCCCCN(C)C[C@H]1O[C@@H](n2cc(C)c(=O)[nH]c2=O)C[C@@H]1O
inhibition [3]: 14% | inhibition [1]: 14%

The remaining lines, values ahead:

inhibition [1]: 0% | inhibition [2]: 0%
SMILES: CCCC(=O)NC[C@H]1O[C@@H](n2cc(C)c(=O)[nH]c2=O)C[C@@H]1O

inhibition [3]: 40% | inhibition [2]: 23%
SMILES: N#Cc1cn([C@H]2C[C@H](O)[C@@H](CO)O2)c(=O)[nH]c1=O

Activity [4]: 120% | Activity [5]: 125% | Activity [6]: 126% | Activity [7]: 106%
SMILES: Cc1cn([C@H]2C[C@H](O)[C@@H](CSCCC(=O)O)O2)c(=O)[nH]c1=O

inhibition [1]: 0% | inhibition [2]: 0%
SMILES: CC(=O)NC[C@H]1O[C@@H](n2cc(C)c(=O)[nH]c2=O)C[C@@H]1O

IC50 [9]: 6100 µM
SMILES: CC(=O)N[C@H]1C[C@H](n2cc(C)c(=O)[nH]c2=O)O[C@@H]1CO

Activity [10]: inactive | Activity [11]: inactive
SMILES: CC(=O)NCC(O)[C@H]1O[C@@H](n2cc(C)c(=O)[nH]c2=O)C[C@@H]1O (stereo partly specified)

Activity [14]: < 0.021%
SMILES: CC(=O)NCc1cn([C@H]2C[C@H](O)[C@@H](CO)O2)c(=O)[nH]c1=O

inhibition [1]: 25% | inhibition [2]: 14%
SMILES: NCc1cn([C@H]2C[C@H](O)[C@@H](CO)O2)c(=O)[nH]c1=O

Activity [4]: -5% | Activity [5]: -4% | Activity [7]: 22%
SMILES: CC[S+]([O-])C[C@H]1O[C@@H](n2cc(C)c(=O)[nH]c2=O)C[C@@H]1O (stereo partly specified)

inhibition [3]: 0% | inhibition [1]: 0%
SMILES: CC(=O)N(C)CCN(C)C[C@H]1O[C@@H](n2cc(C)c(=O)[nH]c2=O)C[C@@H]1O

inhibition [3]: 0% | inhibition [2]: 0%
SMILES: CCNc1cn([C@H]2C[C@H](O)[C@@H](CO)O2)c(=O)[nH]c1=O

IC50 [9]: 320 µM
SMILES: CCS[C@H]1C[C@H](n2cc(C)c(=O)[nH]c2=O)O[C@@H]1CO

Activity [4]: 70% | Activity [5]: 46% | Activity [6]: 63%
SMILES: CCSC[C@H]1O[C@@H](n2cc(C)c(=O)[nH]c2=O)C[C@@H]1O

inhibition [3]: 15% | inhibition [2]: 15%
SMILES: CC(=O)Nc1cn([C@H]2C[C@H](O)[C@@H](CO)O2)c(=O)[nH]c1=O

IC50 [9]: 2750 µM
SMILES: Cc1cn([C@H]2C[C@H](N)[C@@H](CO)O2)c(=O)[nH]c1=O [3-AMINO- 3-DEOXYTHYMIDINE]

inhibition [15]: 36% | inhibition [16]: 28%
SMILES: CCNC[C@H]1O[C@@H](n2cc(C)c(=O)[nH]c2=O)C[C@@H]1O

inhibition [3]: 12% | inhibition [2]: 9%
SMILES: CCCCNC[C@H]1O[C@@H](n2cc(C)c(=O)[nH]c2=O)C[C@@H]1O

IC50 [9]: 28000 µM
SMILES: Nc1cn([C@H]2C[C@H](O)[C@@H](CO)O2)c(=O)[nH]c1=O

Activity [5]: 25% | Activity [6]: 15% | Activity [17]: 28%
SMILES: Cc1cn([C@H]2C[C@H](O)[C@@H](CSCCO)O2)c(=O)[nH]c1=O
